Activity calls are given as the source filed them. No cut-off for these calls is given here.
Legend:
Type in all cases: functional
COLO 205 = assay: Antiproliferative activity against human COLO 205 cells assessed as growth inhibition at 10 uM relative to control; settings: read-out: GI
How it was run: (§1)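 Single-dose screen run by the US National Cancer Institute across its 60-human tumour cell line panel. Each compound was tested at one concentration. Percent growth inhibition was recorded for each cell line.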

NCI-H460 = assay: Antiproliferative activity against human NCI-H460 cells assessed as growth inhibition at 10 uM relative to control; settings: read-out: GI; how it was run: as §1
SF-295 = assay: Antiproliferative activity against human SF-295 cells assessed as growth inhibition at 10 uM relative to control; how it was run: as §1
HL-60(TB) = assay: Antiproliferative activity against human HL-60(TB) cells assessed as growth inhibition at 10 uM relative to control; settings: read-out: GI
TK-10 = assay: Antiproliferative activity against human TK-10 cells assessed as growth inhibition at 10 uM relative to control; settings: read-out: GI
How it was run: (§2)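 NCI 60 human tumour cell line panel screen. Compounds tested at a single dose and growth inhibition (%) determined for each line.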

SW-620 = assay: Antiproliferative activity against human SW-620 cells assessed as growth inhibition at 10 uM relative to control; settings: read-out: GI; how it was run: as §2
BT-549 = assay: Antiproliferative activity against human BT-549 cells assessed as growth inhibition at 10 uM relative to control; settings: read-out: GI; how it was run: as §1
UACC-62 = assay: Antiproliferative activity against human UACC-62 cells assessed as growth inhibition at 10 uM relative to control; settings: read-out: GI; how it was run: as §2
NCI-H522 = assay: Antiproliferative activity against human NCI-H522 cells assessed as growth inhibition at 10 uM relative to control; settings: read-out: GI; how it was run: as §1
SNB-19 = assay: Antiproliferative activity against human SNB-19 cells assessed as growth inhibition at 10 uM relative to control; how it was run: as §2
NCI/ADR-RES = assay: Antiproliferative activity against human NCI/ADR-RES cells assessed as growth inhibition at 10 uM relative to control; settings: read-out: GI; how it was run: as §1
NCI-H226 = assay: Antiproliferative activity against human NCI-H226 cells assessed as growth inhibition at 10 uM relative to control; settings: read-out: GI; how it was run: as §1
MDA-MB-435 = assay: Antiproliferative activity against human MDA-MB-435 cells assessed as growth inhibition at 10 uM relative to control; settings: read-out: GI; how it was run: as §1
A549 = assay: Antiproliferative activity against human A549 cells assessed as growth inhibition at 10 uM relative to control; settings: read-out: GI; how it was run: as §1
SK-MEL-28 = assay: Antiproliferative activity against human SK-MEL-28 cells assessed as growth inhibition at 10 uM relative to control; settings: read-out: GI; how it was run: as §2
MCF7 = assay: Antiproliferative activity against human MCF7 cells assessed as growth inhibition at 10 uM relative to control; settings: read-out: GI; how it was run: as §1
SK-MEL-5 = assay: Antiproliferative activity against human SK-MEL-5 cells assessed as growth inhibition at 10 uM relative to control; settings: read-out: GI; how it was run: as §2
SR = assay: Antiproliferative activity against human SR cells assessed as growth inhibition at 10 uM relative to control; settings: read-out: GI; how it was run: as §2
MDA-MB-468 = assay: Antiproliferative activity against human MDA-MB-468 cells assessed as growth inhibition at 10 uM relative to control; settings: read-out: GI; how it was run: as §1
HCT-15 = assay: Antiproliferative activity against human HCT-15 cells assessed as growth inhibition at 10 uM relative to control; settings: read-out: GI; how it was run: as §1
HOP-92 = assay: Antiproliferative activity against human HOP-92 cells assessed as growth inhibition at 10 uM relative to control; settings: read-out: GI; how it was run: as §1
KM12 = assay: Antiproliferative activity against human KM12 cells assessed as growth inhibition at 10 uM relative to control; settings: read-out: GI; how it was run: as §1
HCC 2998 = assay: Antiproliferative activity against human HCC 2998 cells assessed as growth inhibition at 10 uM relative to control; how it was run: as §1
RPMI-8226 = assay: Antiproliferative activity against human RPMI-8226 cells assessed as growth inhibition at 10 uM relative to control; settings: read-out: GI; how it was run: as §1
M14 = assay: Antiproliferative activity against human M14 cells assessed as growth inhibition at 10 uM relative to control; settings: read-out: GI; how it was run: as §1
UO-31 = assay: Antiproliferative activity against human UO-31 cells assessed as growth inhibition at 10 uM relative to control; settings: read-out: GI; how it was run: as §2
SNB-75 = assay: Antiproliferative activity against human SNB-75 cells assessed as growth inhibition at 10 uM relative to control; settings: read-out: GI; how it was run: as §2
OVCAR-8 = assay: Antiproliferative activity against human OVCAR-8 cells assessed as growth inhibition at 10 uM relative to control; settings: read-out: GI; how it was run: as §1
OVCAR-4 = assay: Antiproliferative activity against human OVCAR-4 cells assessed as growth inhibition at 10 uM relative to control; settings: read-out: GI; how it was run: as §1
T47D = assay: Antiproliferative activity against human T47D cells assessed as growth inhibition at 10 uM relative to control; settings: read-out: GI; how it was run: as §2
MDA-MB-231 = assay: Antiproliferative activity against human MDA-MB-231 cells assessed as growth inhibition at 10 uM relative to control; how it was run: as §1
786-0 = assay: Antiproliferative activity against human 786-0 cells assessed as growth inhibition at 10 uM relative to control; settings: read-out: GI; how it was run: as §1
HOP-62 = assay: Antiproliferative activity against human HOP-62 cells assessed as growth inhibition at 10 uM relative to control; settings: read-out: GI; how it was run: as §1
A498 = assay: Antiproliferative activity against human A498 cells assessed as growth inhibition at 10 uM relative to control; settings: read-out: GI; how it was run: as §1
OVCAR-3 = assay: Antiproliferative activity against human OVCAR-3 cells assessed as growth inhibition at 10 uM relative to control; settings: read-out: GI; how it was run: as §1
IGROV-1 = assay: Antiproliferative activity against human IGROV-1 cells assessed as growth inhibition at 10 uM relative to control; settings: read-out: GI; how it was run: as §1
HCT-116 = assay: Antiproliferative activity against human HCT-116 cells assessed as growth inhibition at 10 uM relative to control; settings: read-out: GI; how it was run: as §1
Hs-578T = assay: Antiproliferative activity against human Hs-578T cells assessed as growth inhibition at 10 uM relative to control; settings: read-out: GI; how it was run: as §1
SK-OV-3 = assay: Antiproliferative activity against human SK-OV-3 cells assessed as growth inhibition at 10 uM relative to control; settings: read-out: GI; how it was run: as §2
SF-539 = assay: Antiproliferative activity against human SF-539 cells assessed as growth inhibition at 10 uM relative to control; settings: read-out: GI; how it was run: as §1
SK-MEL-2 = assay: Antiproliferative activity against human SK-MEL-2 cells assessed as growth inhibition at 10 uM relative to control; settings: read-out: GI; how it was run: as §1
Malme-3M = assay: Antiproliferative activity against human Malme-3M cells assessed as growth inhibition at 10 uM relative to control; settings: read-out: GI; how it was run: as §1
HT-29 = assay: Antiproliferative activity against human HT29 cells assessed as growth inhibition at 10 uM relative to control; settings: read-out: GI; how it was run: as §1
CCRF-CEM = assay: Antiproliferative activity against human CCRF-CEM cells assessed as growth inhibition at 10 uM relative to control; settings: read-out: GI; how it was run: as §1
U-251 = assay: Antiproliferative activity against human U251 cells assessed as growth inhibition at 10 uM relative to control; settings: read-out: GI; how it was run: as §2
ACHN = assay: Antiproliferative activity against human ACHN cells assessed as growth inhibition at 10 uM relative to control; settings: read-out: GI; how it was run: as §1
LOX IMVI = assay: Antiproliferative activity against human LOX IMVI cells assessed as growth inhibition at 10 uM relative to control; settings: read-out: GI; how it was run: as §1
NCI-H23 = assay: Antiproliferative activity against human NCI-H23 cells assessed as growth inhibition at 10 uM relative to control; how it was run: as §1
EKVX = assay: Antiproliferative activity against human EKVX cells assessed as growth inhibition at 10 uM relative to control; settings: read-out: GI; how it was run: as §1
UACC-257 = assay: Antiproliferative activity against human UACC-257 cells assessed as growth inhibition at 10 uM relative to control; settings: read-out: GI; how it was run: as §2
MOLT-4 = assay: Antiproliferative activity against human MOLT-4 cells assessed as growth inhibition at 10 uM relative to control; settings: read-out: GI; how it was run: as §1
PC-3 = assay: Antiproliferative activity against human PC-3 cells assessed as growth inhibition at 10 uM relative to control; settings: read-out: GI; how it was run: as §1
DU-145 = assay: Antiproliferative activity against human DU-145 cells assessed as growth inhibition at 10 uM relative to control; settings: read-out: GI; how it was run: as §1
CAKI-1 = assay: Antiproliferative activity against human CAKI-1 cells assessed as growth inhibition at 10 uM relative to control; settings: read-out: GI; how it was run: as §1
K562 = assay: Antiproliferative activity against human K562 cells assessed as growth inhibition at 10 uM relative to control; settings: read-out: GI; how it was run: as §1
SN12C = assay: Antiproliferative activity against human SN12C cells assessed as growth inhibition at 10 uM relative to control; settings: read-out: GI; how it was run: as §2
NCI-H322M = assay: Antiproliferative activity against human NCI-H322M cells assessed as growth inhibition at 10 uM relative to control; settings: read-out: GI; how it was run: as §1

## C/C(=C(/c1ccccc1)c1ccc(OCC(O)CN2CCOCC2)cc1)c1ccccc1 (configuration not stated)
COLO 205
  inhibition of growth at 10 µM: 30.6%
NCI-H460
  inhibition of growth at 10 µM: 7.41%
SF-295
  growth inhibition (GI): inactive
HL-60(TB)
  inhibition of growth at 10 µM: 39.3%
TK-10
  inhibition of growth at 10 µM: 5.68%
SW-620
  inhibition of growth at 10 µM: 11.4%
BT-549
  inhibition of growth at 10 µM: 6.69%
UACC-62
  inhibition of growth at 10 µM: 3%
NCI-H522
  inhibition of growth at 10 µM: 26.7%
SNB-19
  growth inhibition (GI): inactive
NCI/ADR-RES
  inhibition of growth at 10 µM: 6.78%
NCI-H226
  inhibition of growth at 10 µM: 3.44%
MDA-MB-435
  inhibition of growth at 10 µM: 9.29%
A549
  inhibition of growth at 10 µM: 12.8%
SK-MEL-28
  inhibition of growth at 10 µM: 10%
MCF7
  inhibition of growth at 10 µM: 15.8%
SK-MEL-5
  inhibition of growth at 10 µM: 12.9%
SR
  inhibition of growth at 10 µM: 52.8%
MDA-MB-468
  inhibition of growth at 10 µM: 14.9%
HCT-15
  inhibition of growth at 10 µM: 46.2%
HOP-92
  inhibition of growth at 10 µM: 19.8%
KM12
  inhibition of growth at 10 µM: 36.4%
HCC 2998
  growth inhibition (GI): inactive
RPMI-8226
  inhibition of growth at 10 µM: 25%
M14
  inhibition of growth at 10 µM: -45.1%
UO-31
  inhibition of growth at 10 µM: 26.3%
SNB-75
  inhibition of growth at 10 µM: 8.61%
OVCAR-8
  inhibition of growth at 10 µM: 11.5%
OVCAR-4
  inhibition of growth at 10 µM: 10.7%
T47D
  inhibition of growth at 10 µM: 39.7%
MDA-MB-231
  growth inhibition (GI): inactive
786-0
  inhibition of growth at 10 µM: 32.9%
HOP-62
  inhibition of growth at 10 µM: 9.9%
A498
  inhibition of growth at 10 µM: 8.44%
OVCAR-3
  inhibition of growth at 10 µM: 9.6%
IGROV-1
  inhibition of growth at 10 µM: 3.82%
HCT-116
  inhibition of growth at 10 µM: 53.6%
Hs-578T
  inhibition of growth at 10 µM: 9.19%
SK-OV-3
  inhibition of growth at 10 µM: 8.68%
SF-539
  inhibition of growth at 10 µM: 25.8%
SK-MEL-2
  inhibition of growth at 10 µM: 1.12%
Malme-3M
  inhibition of growth at 10 µM: 24.8%
HT-29
  inhibition of growth at 10 µM: 86.9%
CCRF-CEM
  inhibition of growth at 10 µM: 19.6%
U-251
  inhibition of growth at 10 µM: 19.9%
ACHN
  inhibition of growth at 10 µM: 1.16%
LOX IMVI
  inhibition of growth at 10 µM: 12.2%
NCI-H23
  growth inhibition (GI): inactive
EKVX
  inhibition of growth at 10 µM: 3.36%
UACC-257
  inhibition of growth at 10 µM: 6.64%
MOLT-4
  inhibition of growth at 10 µM: 38.5%
PC-3
  inhibition of growth at 10 µM: 28.2%
DU-145
  inhibition of growth at 10 µM: 1.88%
CAKI-1
  inhibition of growth at 10 µM: 19.9%
K562
  inhibition of growth at 10 µM: 80.3%
SN12C
  inhibition of growth at 10 µM: 11.6%
NCI-H322M
  inhibition of growth at 10 µM: 4.48%
